Measured values reported in ChEMBL document CHEMBL3098084, “Synthesis and preliminary evaluation of a new fluorine-18 labelled triazine derivative for PET imaging of cannabinoid CB2 receptor” (Bioorg Med Chem Lett, 2014).
Blank lines part the entries; values can stand above or below the molecule they belong to.

Assays:
Cannabinoid receptor 2 [1] = molecular target: T1, Cannabinoid receptor 2 (Homo sapiens, UniProt P34972); experiment: Agonist activity at human CB2 receptor expressed in CHO CRE-luc cells; assay type: functional, cell-based
[2] = Cmax in brain of CD-1 mouse at 3 mg/kg, iv after 5 mins; assay type: ADME, organism-based; set-up: dose 3 mg/kg, route intravenous
Procedure, shortened: (§1)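 Male CD1 mice got a single intravenous dose of 3 mg/kg. Drug levels were measured in plasma and brain. The first sampling time was 5 min post-dose. Apparent terminal half-life and brain/plasma AUC(0-inf) were derived from the concentration-time profiles.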

Cannabinoid receptor 2 [3] = molecular target: T1, Cannabinoid receptor 2; experiment: Binding affinity to human CB2 receptor expressed in CHO cells; assay type: cell-based
[4] = Apparent terminal half life in CD-1 mouse at 3 mg/kg, iv; assay type: ADME, organism-based; set-up: dose 3 mg/kg, route intravenous; conditions: in vivo, read-out: betat1/2(app) (converted); procedure, shortened: as §1
[5] = Drug uptake in occipital cotrex of baboon neuroinflammation model at 110 +/- 34 MBq, iv after 20 mins by PET imaging analysis; assay type: ADME, organism-based, Occipital cortex; conditions: papio anubis, in vivo
Procedure, shortened: (§2)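 Baboons (Papio anubis) received [¹⁸F]-d₂-3 (110 34 MBq) iv. PET images were acquired over 180 min on a Siemens Biograph mCT camera with arterial blood sampling. Regional time-activity curves (frontal, occipital, temporal and parietal cortex, cerebellum) were expressed as SUV, and whole-brain uptake as percent injected dose. Where used, LPS (0.05 or 0.1 mg/kg) was given iv 4 h before the radiotracer.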

[6] = Drug metabolism in baboon neuroinflammation model plasma assessed as compound remaining at 110 +/- 34 MBq, iv after 180 mins by HPLC analysis; assay type: ADME, organism-based; conditions: papio anubis, read-out: Stability
Procedure, shortened: (§3)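 Radiotracer [¹⁸F]-d₂-3 (110 34 MBq) was given iv to rhesus macaque or baboon, with arterial blood sampled over 180 min. Parent fraction in plasma was determined by reverse-phase HPLC in a subset of samples. Where used, LPS (0.05 or 0.1 mg/kg) was given iv 4 h before the radiotracer.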

[7] = Drug uptake in frontal cortex of baboon neuroinflammation model at 110 +/- 34 MBq, iv after 20 mins by PET imaging analysis; assay type: ADME, organism-based; conditions: papio anubis, in vivo; procedure, shortened: as §2
[8] = Drug uptake in temporal cotrex of baboon neuroinflammation model at 110 +/- 34 MBq, iv after 20 mins by PET imaging analysis; assay type: ADME, organism-based, Temporal cortex; conditions: papio anubis, in vivo; procedure, shortened: as §2
[9] = Drug metabolism in baboon neuroinflammation model plasma assessed as compound remaining at 110 +/- 34 MBq, iv administered 180 mins post LPS-challenge by HPLC analysis; assay type: ADME, organism-based; conditions: papio anubis, read-out: Stability; procedure, shortened: as §3
[10] = Drug uptake in perietal cotrex of baboon neuroinflammation model at 110 +/- 34 MBq, iv after 20 mins by PET imaging analysis; assay type: ADME, organism-based, Parietal cortex; conditions: papio anubis, in vivo; procedure, shortened: as §2
Brain = experiment: Drug uptake in whole brain of baboon neuroinflammation model at 110 +/- 34 MBq, iv after 20 mins by PET imaging analysis; assay type: ADME, organism-based; conditions: papio anubis, in vivo; procedure, shortened: as §2
[11] = Drug metabolism in rhesus monkey plasma assessed as compound remaining at 110 +/- 34 MBq, iv after 180 mins by HPLC analysis; assay type: ADME, organism-based, Macaca mulatta; conditions: read-out: Stability; procedure, shortened: as §3
[12] = Drug uptake in cerebellum of baboon neuroinflammation model at 110 +/- 34 MBq, iv after 20 mins by PET imaging analysis; assay type: ADME, organism-based; conditions: papio anubis, in vivo; procedure, shortened: as §2
Cannabinoid receptor 1 = Cannabinoid receptor 1 (Homo sapiens, UniProt P21554); experiment: Binding affinity to human CB1 receptor
Cannabinoid receptor 2 [13] = molecular target: T1, Cannabinoid receptor 2; experiment: Binding affinity to human CB2 receptor

T1 sequence (P34972 whole entry): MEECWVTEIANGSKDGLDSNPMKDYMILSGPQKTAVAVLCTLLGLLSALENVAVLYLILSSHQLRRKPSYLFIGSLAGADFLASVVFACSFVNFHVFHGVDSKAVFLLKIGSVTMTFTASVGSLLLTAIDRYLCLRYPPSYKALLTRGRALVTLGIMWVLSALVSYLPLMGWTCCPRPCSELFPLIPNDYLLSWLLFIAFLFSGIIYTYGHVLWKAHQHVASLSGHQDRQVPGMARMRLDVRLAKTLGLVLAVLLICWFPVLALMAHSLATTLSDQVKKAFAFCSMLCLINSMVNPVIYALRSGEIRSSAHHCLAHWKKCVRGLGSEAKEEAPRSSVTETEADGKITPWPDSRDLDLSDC
Cannabinoid receptor 1, sequence (P21554 whole entry): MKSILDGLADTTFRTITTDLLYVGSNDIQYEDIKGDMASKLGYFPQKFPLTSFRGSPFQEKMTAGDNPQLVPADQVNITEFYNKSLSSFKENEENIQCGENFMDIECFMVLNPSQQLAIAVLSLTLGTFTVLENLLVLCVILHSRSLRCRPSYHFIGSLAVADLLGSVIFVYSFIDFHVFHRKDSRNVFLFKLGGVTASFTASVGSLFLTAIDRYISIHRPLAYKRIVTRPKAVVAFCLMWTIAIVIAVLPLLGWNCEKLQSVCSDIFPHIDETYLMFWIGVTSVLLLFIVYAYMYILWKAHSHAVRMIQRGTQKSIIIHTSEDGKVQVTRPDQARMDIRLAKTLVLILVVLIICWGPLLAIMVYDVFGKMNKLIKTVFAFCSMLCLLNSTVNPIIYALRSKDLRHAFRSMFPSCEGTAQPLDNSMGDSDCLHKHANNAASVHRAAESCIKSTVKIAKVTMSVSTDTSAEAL

- EC50 (Cannabinoid receptor 2 [1]): 0.78 nM
- Cmax [2]: 2300 ng/g
- IC50 (Cannabinoid receptor 2 [3]): 1.4 nM
- half-life [4]: 57.6 min
SMILES: CC(C)(O)c1cc(-c2nc(NCCc3ccc(F)cc3)nc(OCF)n2)ccc1Cl

- SUV [5]: 0.7 g/mL
- remaining at 3 h [6]: 35%
- SUV [7]: 0.7 g/mL
- SUV [8]: 0.7 g/mL
- remaining at 3 h [9]: 15%
- SUV [10]: 0.7 g/mL
- Drug uptake (Brain): 0.5 %ID
- remaining at 3 h [11]: 35%
- SUV [12]: 0.7 g/mL
SMILES: [2H]C([2H])([18F])Oc1nc(NCCc2ccc(F)cc2)nc(-c2ccc(Cl)c(C(C)(C)O)c2)n1

- IC50 (Cannabinoid receptor 1): 300 nM
- IC50 (Cannabinoid receptor 2 [13]): 0.58 nM
SMILES: COc1nc(NCCc2ccc(F)cc2)nc(-c2ccc(Cl)c(C(C)(C)O)c2)n1
